Measurements as given in article PMC5615838 (Toxicology Reports, 2016).

Tests used:
[1] = test system: GPCRs, ion channels, nuclear receptors, transporters; assay: lead profiling receptor screen; type: binding; details: 10 μM
hERG = hERG (Homo sapiens, UniProt Q12809); assay: hERG electrophysiology; type: cell-based
CYP1A2 = target: T1, CYP1A2 (Homo sapiens, UniProt P05177); assay: CYP inhibition, LC–MS/MS assay in human liver microsomes; type: in vitro ADME; details: pooled human liver microsomes, probe ethoxyresorufin
T1 sequence (P05177 1-516): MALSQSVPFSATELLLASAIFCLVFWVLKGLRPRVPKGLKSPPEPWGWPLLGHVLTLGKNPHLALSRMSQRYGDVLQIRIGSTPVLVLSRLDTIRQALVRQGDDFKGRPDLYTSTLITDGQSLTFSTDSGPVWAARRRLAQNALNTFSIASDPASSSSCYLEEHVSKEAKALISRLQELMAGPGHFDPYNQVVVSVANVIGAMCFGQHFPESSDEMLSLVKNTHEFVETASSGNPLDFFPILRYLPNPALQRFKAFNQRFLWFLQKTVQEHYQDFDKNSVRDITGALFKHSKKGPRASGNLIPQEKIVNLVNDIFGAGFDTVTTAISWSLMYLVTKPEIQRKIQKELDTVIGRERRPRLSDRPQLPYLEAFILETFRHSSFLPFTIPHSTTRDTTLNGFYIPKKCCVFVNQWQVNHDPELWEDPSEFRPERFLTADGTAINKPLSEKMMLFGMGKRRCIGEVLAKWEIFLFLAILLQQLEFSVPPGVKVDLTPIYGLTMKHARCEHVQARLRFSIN
Procedure, shortened: (§1)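 Follow-up CYP panel in pooled human liver microsomes with CYP-specific probe substrates; CYP-specific metabolites quantified by LC-MS/MS. Test compound at 10 μM. Percent inhibition reported.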

CYP2C9 [2] = target: T2, CYP2C9 (Homo sapiens, UniProt P11712); assay: as above; type: in vitro ADME; details: pooled human liver microsomes, probe tolbutamide
T2 sequence (P11712 whole entry): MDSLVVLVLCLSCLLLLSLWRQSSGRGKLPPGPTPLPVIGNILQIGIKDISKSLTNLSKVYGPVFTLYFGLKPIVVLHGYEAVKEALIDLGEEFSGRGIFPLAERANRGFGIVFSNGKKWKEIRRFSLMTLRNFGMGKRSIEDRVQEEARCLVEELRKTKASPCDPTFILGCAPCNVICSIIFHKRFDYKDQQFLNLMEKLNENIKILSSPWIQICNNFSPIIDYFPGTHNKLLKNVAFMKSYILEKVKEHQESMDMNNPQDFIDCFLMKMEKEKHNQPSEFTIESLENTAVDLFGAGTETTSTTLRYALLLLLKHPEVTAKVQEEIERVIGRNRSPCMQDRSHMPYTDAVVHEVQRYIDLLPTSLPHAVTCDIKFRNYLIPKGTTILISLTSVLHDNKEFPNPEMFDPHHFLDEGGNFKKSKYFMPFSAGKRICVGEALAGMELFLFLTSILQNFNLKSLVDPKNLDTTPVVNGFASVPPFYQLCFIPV
Procedure, shortened: as §1

CYP2C19 = CYP2C19 (Homo sapiens, UniProt P33261); assay: as above; type: in vitro ADME; details: pooled human liver microsomes, probe S-mephenytoin
Chain of CYP2C19 (P33261 whole entry): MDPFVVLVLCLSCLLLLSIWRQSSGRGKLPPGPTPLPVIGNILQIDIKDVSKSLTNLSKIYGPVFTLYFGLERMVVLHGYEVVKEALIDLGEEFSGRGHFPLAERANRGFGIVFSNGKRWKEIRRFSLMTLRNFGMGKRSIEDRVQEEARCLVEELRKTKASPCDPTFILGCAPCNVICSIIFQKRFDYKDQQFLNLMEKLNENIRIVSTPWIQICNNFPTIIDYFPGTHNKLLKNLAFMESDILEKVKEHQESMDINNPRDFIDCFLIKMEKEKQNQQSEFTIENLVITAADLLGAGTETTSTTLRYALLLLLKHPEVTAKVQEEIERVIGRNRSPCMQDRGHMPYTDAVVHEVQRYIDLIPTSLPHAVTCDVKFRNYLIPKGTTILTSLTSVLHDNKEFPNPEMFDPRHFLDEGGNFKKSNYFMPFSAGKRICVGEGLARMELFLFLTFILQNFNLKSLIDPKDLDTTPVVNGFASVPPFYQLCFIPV
Procedure, shortened: as §1

CYP2D6 = CYP2D6 (Homo sapiens, UniProt P10635); assay: as above; type: in vitro ADME; details: pooled human liver microsomes, probe bufuralol
Chain of CYP2D6 (P10635 whole entry): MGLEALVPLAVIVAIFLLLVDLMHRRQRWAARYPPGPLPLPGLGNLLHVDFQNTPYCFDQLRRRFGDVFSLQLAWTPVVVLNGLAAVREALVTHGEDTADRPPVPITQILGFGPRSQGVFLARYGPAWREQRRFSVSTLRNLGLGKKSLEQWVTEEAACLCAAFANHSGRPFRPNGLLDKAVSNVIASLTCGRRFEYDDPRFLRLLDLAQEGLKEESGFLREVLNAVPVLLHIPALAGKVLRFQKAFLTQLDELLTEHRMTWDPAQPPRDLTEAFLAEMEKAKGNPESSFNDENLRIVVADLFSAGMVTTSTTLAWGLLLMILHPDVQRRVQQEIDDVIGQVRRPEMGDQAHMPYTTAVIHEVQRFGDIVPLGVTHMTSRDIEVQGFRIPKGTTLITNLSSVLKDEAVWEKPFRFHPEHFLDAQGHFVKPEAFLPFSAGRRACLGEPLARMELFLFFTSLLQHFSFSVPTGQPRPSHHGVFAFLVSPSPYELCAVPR
Procedure, shortened: as §1

CYP3A4 = CYP3A4 (Homo sapiens, UniProt P08684); assay: as above; type: in vitro ADME; details: pooled human liver microsomes, probe midazolam
Chain of CYP3A4 (P08684 whole entry): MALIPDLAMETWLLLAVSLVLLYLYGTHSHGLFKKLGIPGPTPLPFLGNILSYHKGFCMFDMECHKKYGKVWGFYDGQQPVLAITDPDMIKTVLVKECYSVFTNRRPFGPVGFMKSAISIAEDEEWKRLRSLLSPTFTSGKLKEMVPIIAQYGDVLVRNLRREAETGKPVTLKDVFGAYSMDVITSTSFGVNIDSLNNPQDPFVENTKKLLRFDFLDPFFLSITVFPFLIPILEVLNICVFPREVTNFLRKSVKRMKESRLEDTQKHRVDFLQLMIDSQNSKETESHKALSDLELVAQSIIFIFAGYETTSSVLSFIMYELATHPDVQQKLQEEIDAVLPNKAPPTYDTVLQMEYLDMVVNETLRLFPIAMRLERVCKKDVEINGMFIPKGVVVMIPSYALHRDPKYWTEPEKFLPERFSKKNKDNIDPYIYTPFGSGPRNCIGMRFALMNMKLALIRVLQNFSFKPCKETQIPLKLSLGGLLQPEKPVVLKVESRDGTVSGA
Procedure, shortened: as §1

CYP2C9 [3] = target: T2, CYP2C9; type: in vitro ADME
Procedure, shortened: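 Pooled human liver microsomes preincubated with test compound for 30 min, with and without an NADPH-generating system, then incubated with diclofenac as the CYP2C9 marker substrate. IC50 derived.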

[4] = in vivo metabolism after single oral dose, plasma; design: species or system rat; details: S7958 30 mg/kg bw oral
[5] = test system: S. typhimurium strains TA98, TA100, TA1535, TA1537 and E. coli strain WP2 uvrA; assay: bacterial reverse mutation test; type: cell-based, Salmonella typhimurium, Escherichia coli; details: 50–5000 μg/plate, plate incorporation and pre-incubation, ±S9
[6] = 28-day subacute toxicity study, diet; type: in vivo, rat; details: 28 days
Procedure, shortened: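 Diet admix given for 28 consecutive days to Crl:CD(SD) rats, 10/sex/group, at 10, 30 or 100 mg/kg bw/day. H&E-stained paraffin sections of tissues examined microscopically for all control and high-dose (100 mg/kg bw/day) animals.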

[7] = proof of exposure in 28-day study, plasma concentrations; type: in vivo, rat; details: for concentration at 29 day: Crl:CD(SD) (Sprague-Dawley), rat, plasma (peripheral blood), oral; for Hepatic Portal Vein Blood Mean Conc. / Hepatic Portal Vein Blood Mean Conc. Ratio: necropsy
Procedure, shortened: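 In the 28-day dietary study (10, 30, 100 mg/kg bw/day), plasma test compound measured in peripheral blood taken at 06:00 h GMT on Day 29. Hepatic portal vein blood was sampled from the same animals at necropsy.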

[8] = JECFA SPET dietary exposure estimate; design: species or system human; details: 28- and 90-day toxicology studies
[9] = target: human bitter receptor hTAS2R8; details: antagonist; cited from earlier work

Chain of hERG (Q12809 whole entry): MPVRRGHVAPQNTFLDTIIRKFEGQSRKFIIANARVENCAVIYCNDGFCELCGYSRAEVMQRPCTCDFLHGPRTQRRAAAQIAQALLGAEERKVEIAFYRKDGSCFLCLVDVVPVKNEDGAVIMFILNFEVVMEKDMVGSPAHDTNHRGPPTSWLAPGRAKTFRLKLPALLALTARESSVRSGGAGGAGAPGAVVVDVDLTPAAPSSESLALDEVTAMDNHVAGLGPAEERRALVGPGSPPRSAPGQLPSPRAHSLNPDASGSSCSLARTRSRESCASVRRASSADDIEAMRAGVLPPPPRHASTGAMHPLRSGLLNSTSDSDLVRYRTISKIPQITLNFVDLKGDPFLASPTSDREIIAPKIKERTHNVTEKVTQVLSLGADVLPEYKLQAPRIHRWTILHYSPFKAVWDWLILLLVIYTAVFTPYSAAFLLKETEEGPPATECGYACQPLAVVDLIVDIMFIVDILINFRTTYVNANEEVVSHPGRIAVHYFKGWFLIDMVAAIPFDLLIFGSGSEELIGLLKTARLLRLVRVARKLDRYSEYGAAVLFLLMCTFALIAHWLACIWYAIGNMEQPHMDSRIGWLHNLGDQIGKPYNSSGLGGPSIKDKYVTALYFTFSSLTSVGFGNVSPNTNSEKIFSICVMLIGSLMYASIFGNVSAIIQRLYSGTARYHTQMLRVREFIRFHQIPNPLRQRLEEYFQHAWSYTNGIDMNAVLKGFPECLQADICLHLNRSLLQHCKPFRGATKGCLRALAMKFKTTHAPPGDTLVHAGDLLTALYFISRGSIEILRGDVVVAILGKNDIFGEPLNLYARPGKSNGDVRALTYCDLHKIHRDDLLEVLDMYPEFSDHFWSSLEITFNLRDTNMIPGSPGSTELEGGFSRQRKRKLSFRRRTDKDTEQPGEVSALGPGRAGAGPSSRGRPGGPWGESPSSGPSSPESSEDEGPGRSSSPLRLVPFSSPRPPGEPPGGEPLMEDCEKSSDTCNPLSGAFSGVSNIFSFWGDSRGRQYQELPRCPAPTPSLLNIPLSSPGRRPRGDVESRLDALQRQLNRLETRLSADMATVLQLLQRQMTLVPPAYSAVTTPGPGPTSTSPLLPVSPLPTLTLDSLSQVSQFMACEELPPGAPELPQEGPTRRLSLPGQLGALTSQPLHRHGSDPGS

## Cc1noc(C)c1Cn1cc(N2C(=O)N(Cc3cccc(O)c3)C(C)(C)C2=O)cn1 [S7958, 3-(1-((3,5-dimethylisoxazol-4-yl)methyl)-1H-pyrazol-4-yl)-1-(3-hydroxybenzyl)-5,5-dimethylimidazolidine-2,4-dione]
[1]
  significant responses (≥50% inhibition or stimulation): No significant responses
hERG
  inhibition at 10 µM: < 10%
CYP1A2
  inhibition at 10 µM: 16%
CYP2C9 [2]
  inhibition at 10 µM: 62%
CYP2C19
  inhibition at 10 µM: 17%
CYP2D6
  inhibition at 10 µM: 17%
CYP3A4
  inhibition at 10 µM: 12%
CYP2C9 [3]
  IC50: 8.8 µM
CYP2C9 [3]; 30 min preincubation ±NADPH
  time- or metabolism-dependent inhibition: no evidence of either time- or metabolism-dependent inhibition
[4]
  maximum concentration in plasma: 5.2 ± 7.1 ng/mL
[5]
  Reverse mutation (in vitro), Result: Negative
[6]; 10, 30, 100 mg/kg bw/day food ad-mix, both sexes
  NOAEL: 100 mg/kg bw/day
[6]; up to 100 mg/kg bw/day
  Findings: No test-article related findings
[7]; Day 29, 10 mg/kg bw/day, F
  Peripheral Blood Mean Conc. Ratio: 1
[7]; Day 29, 10 mg/kg bw/day, M
  Peripheral Blood Mean Conc. Ratio: 1
[7]; Day 29, 30 mg/kg bw/day, F
  Peripheral Blood Mean Conc. Ratio: 3.6
[7]; Day 29, 30 mg/kg bw/day, M
  Peripheral Blood Mean Conc. Ratio: 4.1
[7]; Day 29, 100 mg/kg bw/day, F
  Peripheral Blood Mean Conc. Ratio: 7.4
[7]; Day 29, 100 mg/kg bw/day, M
  Peripheral Blood Mean Conc. Ratio: 41.5
[7]; female, 10 mg/kg bw/day
  concentration at 29 day: 18.4 ng/mL
[7]; female, 30 mg/kg bw/day
  concentration at 29 day: 66.7 ng/mL
[7]; female, 100 mg/kg bw/day
  concentration at 29 day: 136 ng/mL
[7]; male, 10 mg/kg bw/day
  concentration at 29 day: 0.441 ng/mL
[7]; male, 30 mg/kg bw/day
  concentration at 29 day: 1.79 ng/mL
[7]; male, 100 mg/kg bw/day
  concentration at 29 day: 18.3 ng/mL
[7]; 10 mg/kg bw/day, F
  Hepatic Portal Vein Blood Mean Conc.: 19.4 ng/mL
  Hepatic Portal Vein Blood Mean Conc. Ratio: 1
[7]; 10 mg/kg bw/day, M
  Hepatic Portal Vein Blood Mean Conc.: 24.4 ng/mL
  Hepatic Portal Vein Blood Mean Conc. Ratio: 1
[7]; 30 mg/kg bw/day, F
  Hepatic Portal Vein Blood Mean Conc.: 85.0 ng/mL
  Hepatic Portal Vein Blood Mean Conc. Ratio: 4.4
[7]; 30 mg/kg bw/day, M
  Hepatic Portal Vein Blood Mean Conc.: 68.2 ng/mL
  Hepatic Portal Vein Blood Mean Conc. Ratio: 2.8
[7]; 100 mg/kg bw/day, F
  Hepatic Portal Vein Blood Mean Conc.: 334 ng/mL
  Hepatic Portal Vein Blood Mean Conc. Ratio: 17.2
[7]; 100 mg/kg bw/day, M
  Hepatic Portal Vein Blood Mean Conc.: 345 ng/mL
  Hepatic Portal Vein Blood Mean Conc. Ratio: 14.1
[8]
  NOAEL of 100 mg/kg bw/day as multiple of estimated dietary exposure: 1500 times
[9]
  IC50: 73 nM
